# Only some compounds are listed: those with a hit (about 4.4% of all), similar ones and a draw of the others.
# HIF act: HIF pathway transcriptional activators, primary screen, cell-based, U2OS HRE-luciferase, luminescence; activation, % at 7.5 µM (by protocol); U2OS HRE-luciferase reporter; normalized: DMSO 0%, desferrioxamine 100%; actives 0.32% (n = 300,000);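 active = mean activation of at least 10% of the iron chelator positive control signal, with at least half of replicates also reaching 10%; inconclusive = mean and replicate majority disagree about reaching 10%; inactive = mean and most replicates under 10%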
# HSF1 inhib: HSF1 inhibitors in luciferase reporter cells, primary screen, cell-based, NIH3T3, luminescence | actives 0.77% (n = 300,000) | activity change, negative = inhibition, % at 7.5 µM (by protocol) | NIH3T3-HGL HSE-luciferase, MG132-induced, luminescence 8 h; active compounds read low;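 active = more than half of replicate wells show activity change below -50%, luminescence cut by over half; inconclusive = some wells, but at most half, below -50%; inactive = no replicate well below -50%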;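 also: luciferase reports HSF-1 transcriptional activity via heat shock element; 0% = median of DMSO wells and -100% = zero luminescence signal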
# T cruzi inh: inhibitors of intracellular T. cruzi growth, primary screen, luminescence, NIH3T3 host cells | T. cruzi beta-gal in NIH3T3, 90 h | inhibition, % (test concentration not listed) | actives 1.4% (n = 300,000);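 active = mean inhibition across valid replicates above about 55%, limit read from the data; inconclusive = mean below that limit but half or more replicates reach it; inactive = mean below it, under half of replicates reach it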;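 also: signal also drops with host cell toxicity which is not excluded here; 0% = plate median of DMSO wells and 100% = zero luminescence signal; higher percent means less beta-gal luminescence so fewer parasites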
#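 compound dosing = single 50 nL compound addition per well in DMSO | material = NIH/3T3 host cells with β-galactosidase reporter T. cruzi | input = 5,000 host fibroblasts per well | timing = ≥90 h infection period, 3 h prior cell attachment | read-out basis = percent inhibition of parasite-derived β-gal signal | detection = GalScreen β-gal luminescence, detergent lysis, 60 min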
# Calb FLC: C. albicans growth inhibition with fluconazole, primary screen, CaCi-2 strain, Alamar Blue fluorescence; actives 0.57% (n = 300,000); AID 1979, 2009; growth inhibition, % (no concentration beside the values); C. albicans CaCi-2 (fluconazole-resistant clinical isolate) + fluconazole, 48 h;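 active = growth inhibition above about 58% in most replicates, limit read from the data, passing the limit was not always enough; inconclusive = exactly half the replicates above a set limit; inactive = most replicates below a set limit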;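 also: all wells also contain fluconazole at 8 µg/ml as a sub-toxic cotreatment; 0% = median of DMSO wells and 100% = median of geldanamycin control wells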
# HSF-1 act: HSF-1 activators, primary screen, NIH3T3-HGL cells, MG132 stress, luminescence, single point; AID 504408, 2011; activation, % at 9 µM; actives 1.7% (n = 300,000); NIH3T3-HGL HSF-1 luciferase reporter, 8 h; 100% = twice DMSO control signal;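 active = mean replicate activation of at least 50% with a set share of replicates each reaching 50%; inconclusive = only one of those two conditions met; inactive = mean below 50% and too few replicates reaching it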;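 also: 0% = median of the neutral control wells and 100% = twice that signal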
# The depositor's hits bear a star; ? = inconclusive; . = no result given.
SMILES,HIF act,HSF1 inhib,T cruzi inh,Calb FLC,HSF-1 act
CCOC(=O)NC(C)N1C(=O)C2C3C=CC(C3)C2C1=O (stereo not given),0,0,-3,0,13
COc1ccc(-c2nc(CCl)cs2)cc1,1,-1,6,?,3
O=C(Nc1cccc(Cl)c1)N(Cc1nc2ccccc2c(=O)[nH]1)C1CCCC1,-11,17,5,16,54*
CC1=C(C(=O)Nc2ccccc2)C(c2cccnc2)n2ncnc2N1 (stereo not given),0,.,-13,-12,.
O=C(CCN1CCOCC1)c1ccc(Cl)cc1,-1,0,75*,-14,-2
CC(C)(C)OC(=O)N[C@@H](Cc1ccccc1)c1nnc(SCC(=O)c2ccc(Cl)cc2)o1,0,12,-3,-18,55*
CCn1c(=O)c([N+](=O)[O-])c(NCCN(C)C)c2ccccc21,0,0,7,2,-1
Cc1cc(C)cc(OCC(O)CN2CC(C)OC(C)C2)c1 (stereo not given),0,-63*,7,3,-71
CCOC(=O)/C(=C/c1ccc(OC(=O)c2ccccc2)cc1)C(C)=O,0,73,-24,0,77*
O=C(CCCn1cnc([N+](=O)[O-])n1)Nc1cccc(Cl)c1Cl,0,-12,41,-6,-1
O=C(NC1CCCCCC1)C1CCN(S(=O)(=O)c2ccccc2)CC1,-1,8,-1,9,55*
CCC(Cc1ccccc1)NC(=O)C1CC1 (stereo not given),1,-7,-4,7,13
CCSC1=NC2(CCCCC2)Nc2sc3c(c21)CCCC3,0,17,56*,3,47
CC1=NN(C(N)=S)C(=O)C1N=Nc1ccc(F)cc1 (stereo not given),3,31,-22,-2,53*
COc1cc(CNCCc2c[nH]c3ccccc23)ccc1OCc1ccccc1F,0,5,55*,0,-10
C/C(=N\Nc1cccc2cccnc12)c1ccccn1,-3,15,77*,-8,49
O=C1NN(c2cccc(Br)c2)C(=O)/C1=C\c1ccc(N2CCOCC2)cc1,-3,-2,-23,-9,-3
Cc1ccc(Cn2ncc3c(N4CCN(C)CC4)ncnc32)cc1,-1,-75*,25,2,-81
COC(=O)c1cnc(N2CCCN(S(=O)(=O)c3ccccc3)CC2)nc1C(F)(F)F,-1,-13,7,-4,-22
CCS(=O)(=O)c1ccc(C(=O)NC2CC2)c(Cl)c1Cl,1,-3,7,-4,11
O=C(Nc1ncc(S(=O)(=O)c2ccc([N+](=O)[O-])cc2)s1)c1ccc2ccccc2c1,0,0,55*,-12,-1
CCn1c(SCC(=O)Nc2nc(C)cs2)nnc1-c1ccco1,0,7,-5,-16,27
O=[N+]([O-])c1ccc(O)c(P(=O)(c2ccccc2)c2ccccc2)c1,1,-4,-6,100*,-4
CCOc1ccc(NC(=O)Nc2nc3ccc(S(C)(=O)=O)cc3s2)cc1,-2,-3,7,37,-2
C(=C\c1ccco1)/C1=NN(c2ccccc2)C(c2ccco2)C1 (stereo not given),3,53,-9,-11,78*
SMILES,HIF act,HSF1 inhib,T cruzi inh,Calb FLC,HSF-1 act
O=S(=O)(Nc1cccnc1Cl)c1ccc(-c2ccccc2)cc1,-47,-9,-6,-3,9
Cc1cc(NC(=O)c2ccccc2)sc1C,1,31,-13,-6,60*
CN(C)c1ncnc(N(C)C)c1[N+](=O)[O-],0,-7,-8,0,-4
O=C(COc1ccccc1)N/N=C/c1ccc([N+](=O)[O-])o1,0,6,83*,-16,6
COc1ccc(NC(=O)Cc2nnc(SCC(=O)Nc3nccs3)n2C)cc1,0,-1,-1,-8,7
O=C(C1CCN(Cc2ccc(OCc3ccccc3)cc2)CC1)N1CCCC1,2,4,-4,-6,14
CC(C)Cc1nnc(NC(=O)CCC(=O)N2CCN(Cc3ccccc3)CC2)s1,0,0,20,-1,3
COc1cc(C(=O)Sc2ccc(Cl)cc2)cc(OC)c1OC,-1,60,32,0,79*
Cc1ccc2oc(=O)cc(CN3CCCCC3)c2c1,-10,-10,-4,2,4
Cc1ccc(C)c(CNC(=O)Nc2ccccc2)c1,3,26,4,-21,57*
O=C1c2ccccc2C(=O)N1Nc1ccccc1,0,-6,12,0,3
O=C(CCl)NN1C(=O)NC(c2ccccc2)(c2ccccc2)C1=O,-1,4,-18,3,4
CCN(C(=O)COC(=O)c1nc2nc(C)cc(C)n2n1)C1CCS(=O)(=O)C1 (stereo not given),1,-7,3,-17,7
Cc1ccc(NC(=S)Nc2cccc3cnccc23)c(C)c1,2,43,-10,?,73*
CCn1c(CNc2ccc(Cl)cc2)nnc1SCC(=O)NCc1ccccc1,2,44,9,7,60*
Cc1nc2c(-c3ccc(F)cc3)c(C)nn2c(C)c1CCC(=O)N1CCC(Cc2ccccc2)CC1,0,1,23,-2,16
CNC(=O)COc1ccccc1C(=O)Nc1ccc2c(c1)oc1ccccc12,0,-38,24,26,-47
O=C1CCC(C(=O)Nc2ccc(Cl)cc2)N1 (stereo not given),0,2,11,-1,9
CC[n+]1c(/C=C/c2cc([N+](=O)[O-])ccc2O)ccc2ccccc21,-7,-58*,52,-4,-67
CCCOC(=O)c1ccc(NC(=O)c2cc(=O)[nH]c3ccccc23)cc1,0,10,-7,-6,10

# Screening data: PubChem, Broad Institute
